ChEMBL document CHEMBL4715736, “Identification of anticancer agents based on the thieno[2,3-b]pyridine and 1H-pyrazole molecular scaffolds” (2016)

Assays:
Assay type in all cases: functional
[1] = test system: MOLT-4; assay: Growth inhibition of human MOLT-4 cells assessed as cell growth at 0.01 uM incubated for 48 hrs by sulforhodamine B assay relative to control; details: read-out: Activity
[2] = test system: NCI-H322M; assay: Growth inhibition of human NCI-H322M cells assessed as cell growth at 0.01 uM incubated for 48 hrs by sulforhodamine B assay relative to control; details: read-out: Activity
[3] = test system: HCT-116; assay: Growth inhibition of human HCT-116 cells assessed as cell growth at 0.01 uM incubated for 48 hrs by sulforhodamine B assay relative to control; details: read-out: Activity
[4] = test system: HT-29; assay: Growth inhibition of human HT-29 cells assessed as cell growth at 0.01 uM incubated for 48 hrs by sulforhodamine B assay relative to control; details: read-out: Activity
[5] = test system: SF-295; assay: Growth inhibition of human SF-295 cells assessed as cell growth at 0.01 uM incubated for 48 hrs by sulforhodamine B assay relative to control; details: read-out: Activity
[6] = test system: SK-MEL-2; assay: Growth inhibition of human SK-MEL-2 cells assessed as cell growth at 0.01 uM incubated for 48 hrs by sulforhodamine B assay relative to control; details: read-out: Activity
[7] = test system: UACC-62; assay: Growth inhibition of human UACC-62 cells assessed as cell growth at 0.01 uM incubated for 48 hrs by sulforhodamine B assay relative to control; details: read-out: Activity
[8] = test system: CAKI-1; assay: Growth inhibition of human CAKI-1 cells assessed as cell growth at 0.01 uM incubated for 48 hrs by sulforhodamine B assay relative to control; details: read-out: Activity
Method in brief: (§1)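 NCI Developmental Therapeutics Program NCI60 panel. Compounds that were active in the 10 µM one-dose screen went on to dose–response testing. Growth at each concentration is expressed relative to untreated control (100%). GI50 (concentration giving 50% of maximal inhibition of proliferation) and TGI (concentration giving total growth inhibition) were derived from the curves.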

[9] = test system: RXF 393; assay: Growth inhibition of human RXF 393 cells assessed as cell growth at 0.01 uM incubated for 48 hrs by sulforhodamine B assay relative to control; details: read-out: Activity
[10] = test system: DU-145; assay: Growth inhibition of human DU-145 cells assessed as cell growth at 0.01 uM incubated for 48 hrs by sulforhodamine B assay relative to control; details: read-out: Activity; method in brief: as §1
[11] = test system: SR; assay: Growth inhibition of human SR cells assessed as cell growth at 0.1 uM incubated for 48 hrs by sulforhodamine B assay relative to control; details: read-out: Activity
[12] = test system: NCI-H460; assay: Growth inhibition of human NCI-H460 cells assessed as cell growth at 0.1 uM incubated for 48 hrs by sulforhodamine B assay relative to control; details: read-out: Activity
[13] = test system: HT-29; assay: Growth inhibition of human HT-29 cells assessed as cell growth at 0.1 uM incubated for 48 hrs by sulforhodamine B assay relative to control; details: read-out: Activity
[14] = test system: SNB-19; assay: Growth inhibition of human SNB-19 cells assessed as cell growth at 0.1 uM incubated for 48 hrs by sulforhodamine B assay relative to control; details: read-out: Activity
[15] = test system: SNB-75; assay: Growth inhibition of human SNB-75 cells assessed as cell growth at 0.1 uM incubated for 48 hrs by sulforhodamine B assay relative to control; details: read-out: Activity
[16] = test system: M14; assay: Growth inhibition of human M14 cells assessed as cell growth at 0.1 uM incubated for 48 hrs by sulforhodamine B assay relative to control; details: read-out: Activity
[17] = test system: SK-MEL-28; assay: Growth inhibition of human SK-MEL-28 cells assessed as cell growth at 0.1 uM incubated for 48 hrs by sulforhodamine B assay relative to control; details: read-out: Activity
[18] = test system: IGROV-1; assay: Growth inhibition of human IGROV-1 cells assessed as cell growth at 0.1 uM incubated for 48 hrs by sulforhodamine B assay relative to control; details: read-out: Activity
[19] = test system: OVCAR-5; assay: Growth inhibition of human OVCAR-5 cells assessed as cell growth at 0.1 uM incubated for 48 hrs by sulforhodamine B assay relative to control; details: read-out: Activity
[20] = test system: BT-549; assay: Growth inhibition of human BT-549 cells assessed as cell growth at 0.1 uM incubated for 48 hrs by sulforhodamine B assay relative to control; details: read-out: Activity
[21] = test system: K562; assay: Growth inhibition of human K562 cells assessed as cell growth at 1 uM incubated for 48 hrs by sulforhodamine B assay relative to control; details: read-out: Activity
[22] = test system: MOLT-4; assay: Growth inhibition of human MOLT-4 cells assessed as cell growth at 1 uM incubated for 48 hrs by sulforhodamine B assay relative to control; details: read-out: Activity
[23] = test system: SNB-19; assay: Growth inhibition of human SNB-19 cells assessed as cell growth at 1 uM incubated for 48 hrs by sulforhodamine B assay relative to control; details: read-out: Activity
[24] = test system: UACC-257; assay: Growth inhibition of human UACC-257 cells assessed as cell growth at 1 uM incubated for 48 hrs by sulforhodamine B assay relative to control; details: read-out: Activity
[25] = test system: IGROV-1; assay: Growth inhibition of human IGROV-1 cells assessed as cell growth at 1 uM incubated for 48 hrs by sulforhodamine B assay relative to control; details: read-out: Activity
[26] = test system: MCF7; assay: Growth inhibition of human MCF7 cells assessed as cell growth at 1 uM incubated for 48 hrs by sulforhodamine B assay relative to control; details: read-out: Activity
[27] = test system: BT-549; assay: Growth inhibition of human BT-549 cells assessed as cell growth at 1 uM incubated for 48 hrs by sulforhodamine B assay relative to control; details: read-out: Activity
[28] = test system: RPMI-8226; assay: Growth inhibition of human RPMI-8226 cells assessed as cell growth at 100 uM incubated for 48 hrs by sulforhodamine B assay relative to control; details: read-out: Activity
[29] = test system: NCI-H460; assay: Growth inhibition of human NCI-H460 cells assessed as cell growth at 100 uM incubated for 48 hrs by sulforhodamine B assay relative to control; details: read-out: Activity
[30] = test system: HCT-15; assay: Growth inhibition of human HCT-15 cells assessed as cell growth at 100 uM incubated for 48 hrs by sulforhodamine B assay relative to control; details: read-out: Activity
[31] = test system: MDA-MB-435; assay: Growth inhibition of human MDA-MB-435 cells assessed as cell growth at 100 uM incubated for 48 hrs by sulforhodamine B assay relative to control; details: read-out: Activity
[32] = test system: CAKI-1; assay: Growth inhibition of human CAKI-1 cells assessed as cell growth at 100 uM incubated for 48 hrs by sulforhodamine B assay relative to control; details: read-out: Activity; method in brief: as §1
[33] = test system: Hs-578T; assay: Growth inhibition of human Hs-578T cells assessed as cell growth at 100 uM incubated for 48 hrs by sulforhodamine B assay relative to control; details: read-out: Activity
[34] = test system: RPMI-8226; assay: Growth inhibition of human RPMI-8226 cells incubated for 48 hrs by sulforhodamine B assay
Method in brief: (§2)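 NCI DTP 60-line human tumour panel. Dose-response curves were run only for ligands active in the initial 10 µM screen. GI50 (concentration giving 50% of maximal inhibition of proliferation) and TGI (concentration giving total growth inhibition) were derived from these curves.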

[35] = test system: SF-539; assay: Growth inhibition of human SF-539 cells incubated for 48 hrs by sulforhodamine B assay; method in brief: as §2
[36] = test system: OVCAR-8; assay: Growth inhibition of human OVCAR-8 cells incubated for 48 hrs by sulforhodamine B assay; method in brief: as §2
[37] = test system: SN12C; assay: Growth inhibition of human SN12C cells incubated for 48 hrs by sulforhodamine B assay; method in brief: as §2
[38] = read-out: LC50 (the source's name)

Structure (SMILES): Nc1c(C(=O)Nc2ccccc2)sc2nc3c(cc12)CN(Cc1ccccc1)CC3
- growth at 0.01 µM [1]: 97%
- growth at 0.01 µM [2]: 93%
- growth at 0.01 µM [3]: 100%
- growth at 0.01 µM [4]: 104%
- growth at 0.01 µM [5]: 96%
- growth at 0.01 µM [6]: 96%
- growth at 0.01 µM [7]: 95%
- growth at 0.01 µM [8]: 93%
- growth at 0.01 µM [9]: 96%
- growth at 0.01 µM [10]: 106%
- growth at 0.1 µM [11]: 91%
- growth at 0.1 µM [12]: 102%
- growth at 0.1 µM [13]: 101%
- growth at 0.1 µM [14]: 94%
- growth at 0.1 µM [15]: 83%
- growth at 0.1 µM [16]: 91%
- growth at 0.1 µM [17]: 93%
- growth at 0.1 µM [18]: 98%
- growth at 0.1 µM [19]: 92%
- growth at 0.1 µM [20]: 89%
- growth at 1 µM [21]: 88%
- growth at 1 µM [22]: 97%
- growth at 1 µM [23]: 88%
- growth at 1 µM [24]: 84%
- growth at 1 µM [25]: 101%
- growth at 1 µM [26]: 82%
- growth at 1 µM [27]: 90%
- growth at 100 µM [28]: 42%
- growth at 100 µM [29]: 8%
- growth at 100 µM [30]: 25%
- growth at 100 µM [31]: -6%
- growth at 100 µM [32]: 36%
- growth at 100 µM [33]: -6%
- GI50 [34]: 55.8 µM
- LC50 [34]: > 100 µM
- TGI [34]: > 100 µM
- GI50 [35]: 2.78 µM
- TGI [35]: > 100 µM
- CC50 [35, 38]: > 100 µM
- GI50 [36]: 16.8 µM
- TGI [36]: > 100 µM
- CC50 [36, 38]: > 100 µM
- GI50 [37]: 65.7 µM
- TGI [37]: > 100 µM
- CC50 [37, 38]: > 100 µM
